Results collected from several papers.
Target: Serine/threonine-protein kinase MRCK alpha (CDC42BPA, Homo sapiens, UniProt Q5VT25)

Structure (SMILES) | assay | conditions | measurement | result
N#CC1(c2ccccn2)CCN(Cc2cc(C(=O)N3CCCC3)c(=O)n3ccccc23)CC1 | cell-free assay, competition with immobilised ligand | 1 µM | remaining binding | 84%
CCCOc1ccc(OC)c(F)c1C(=O)c1ccc(C(=O)N[C@@H]2CNC[C@H]2NC(=O)c2ccc3[nH]ncc3c2)cc1 | enzyme activity, inhibitor | 0.5 µM | remaining activity | 27%
CCN(CC)CCNC(=O)c1c(C)[nH]c(/C=C2\C(=O)Nc3ccc(F)cc32)c1C | enzyme activity, inhibitor | 10 µM | inhibition | 10%
O=C(Nc1cnn(-c2csc(C(=O)NC3COC3)c2)c1)Nc1ccccc1Cl | enzyme activity, inhibitor | 5 µM | remaining activity | 99.3%
CS(=O)(=O)CCNCc1ccc(-c2ccc3ncnc(Nc4ccc(OCc5cccc(F)c5)c(Cl)c4)c3c2)o1 | cell-free assay | 0.5 µM | remaining signal | 88.2%
Nc1cnc(N2CCc3cc(S(=O)(=O)Nc4c(F)cc(Cl)cc4F)cc(N4CCCC4=O)c32)nc1 | cell-free assay, competition with immobilised ligand | 1 µM | remaining binding | 100%
CN1CC(Oc2cnc(C#N)cc2-c2ccn3nc(NC(=O)C4CC4)cc3c2)C1 | enzyme activity, inhibitor | 1 µM | inhibition | -14%
COc1cc2ncnc(Nc3ccc(Oc4ccccc4)c(C)c3C)c2cc1OC | enzyme activity, inhibitor | 1 µM | inhibition | -6%
CC(C)(O)[C@H]1CC[C@H](Nc2ccc3ncc(-c4cccc(C(F)(F)F)c4)n3n2)CC1 | enzyme activity, inhibitor | 1 µM | remaining activity | 95.8%
Cc1cnc(NC2CCOCC2)nc1-n1cnc(C(=O)NC(CN)c2cc(F)cc(Cl)c2)c1 (stereo not shown) | enzyme activity, inhibitor, radiometric | 1 µM | remaining activity | 64%
O=C1NC(=O)c2cc(Nc3ccc(F)cc3)c(Nc3ccc(F)cc3)cc21 | cell-free assay, inhibitor | 0.5 µM | remaining signal | 92.3%
CCOc1cc(-c2nncn2C)ccc1Nc1ncc2cc(C)nc(NCC(C)(C)C)c2n1 | enzyme activity, inhibitor, FRET | 1 µM | inhibition | < 15%
CSc1cccnc1N1CCN(Cc2nc3ccccc3[nH]2)CC1 | cell-free assay, competition with immobilised ligand | 1 µM | remaining binding | 100%
Cc1ccc(NC(=O)c2ccc(C)c(C(F)(F)F)c2)cc1C#Cc1nn(C2CCC(O)CC2)c2ncnc(N)c12 (stereo not shown) | cell-free assay, inhibitor | 10 µM | remaining signal | 101%
CC1=C(C#N)[C@@H](c2ccc3[nH]nc(C)c3c2)C(C#N)=C(c2ccc(Cl)cc2)N1 | cell-free assay, competition with immobilised ligand | 1 µM | remaining binding | 82.2%
CNC(=O)c1cc(Oc2ccc(NC(=O)Nc3ccc(Cl)c(C(F)(F)F)c3)cc2)ccn1 | enzyme activity, inhibitor | 10 µM | inhibition | 2%
C[C@H](NC(=O)c1cnc2n1[C@](C)(Cc1ccc(C#N)cc1)C(=O)N2c1cc(Cl)c(F)c(Cl)c1)C(=O)NC1(c2ccccn2)CC1 | cell-free assay, competition with immobilised ligand | 1 µM | remaining binding | 100%
COc1cc(Cl)c(C(=O)N[C@@H](CN[C@H]2CC[C@@H](N)CC2)Cc2ccc(C#N)cc2)cc1-c1ccc(CN[C@H](C)c2ccc(C)cc2)o1 | enzyme activity, inhibitor | 1 µM | remaining activity | 99%
O=C(O)c1cc(-c2ccc(C3CCNCC3)cc2)c2ccc(-c3ccc(C(F)(F)F)cc3)cc2c1 | cell-free assay, competition with immobilised ligand | 1 µM | remaining binding | 100%
CC(C)(C)c1nc(-c2cccc(NS(=O)(=O)c3c(F)cccc3F)c2F)c(-c2ccnc(N)n2)s1 | enzyme activity, inhibitor, radiometric | 1 µM | remaining activity | 88%
O=C(NS(=O)(=O)c1ccc(NCC2CCOCC2)c([N+](=O)[O-])c1)c1ccc(N2CCN(Cc3ccc(C(F)(F)F)cc3-c3ccc(Cl)cc3)CC2)cc1Oc1cnc2[nH]ccc2c1 | cell-free assay, competition with immobilised ligand | 1 µM | remaining binding | 96%
Cc1ccc(Nc2nccc(N(C)c3ccc4c(C)n(C)nc4c3)n2)cc1S(N)(=O)=O | enzyme activity, inhibitor | 0.3 µM | inhibition | 9%
